ChEMBL document CHEMBL1149905, “A mutual prodrug ester of GABA and perphenazine exhibits antischizophrenic efficacy with diminished extrapyramidal effects” (J Med Chem, 2008)
Activity calls are given as the source filed them.

What was measured:
Rattus norvegicus [1] = test: Increase in prolactin level in Wistar rat plasma at 7.5 mg/kg, ip after 1 hr relative to control; assay type: functional, organism-based; set-up: dose 7.5 mg/kg
Procedure, shortened: (§1)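 Male Wistar rats (150–230 g), four per group, dosed ip in 1% lactic acid vehicle. Blood taken from the orbital vein under light ether anesthesia before dosing and 1 and 2 h after. EDTA plasma was separated at 1600g for 20 min and frozen at -78 °C. Prolactin was measured by double-antibody rat prolactin RIA, compared with vehicle and time 0 (t test).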

Rattus norvegicus [2] = test: Increase in prolactin level in Wistar rat plasma at 7.5 mg/kg, ip after 2 hrs relative to control; assay type: functional, organism-based; set-up: dose 7.5 mg/kg; procedure, shortened: as §1
Rattus norvegicus [3] = test: Toxicity assessed as induction of cataleptic extrapyramidal symptoms in Wistar rat at 7.5 mg/kg, ip after 7 hrs by wall descending test; assay type: organism-based; set-up: dose 7.5 mg/kg, route intraperitoneal; conditions: in vivo
Procedure, shortened: (§2)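 Rats (six/group) were injected ip with 5 mg/kg or 7.5 mg/kg of the parent drugs, or equimolar esters, in 1% lactic acid. Wall descending test: the time for a rat hanging on the cage wall to move its hind legs to the floor was recorded, with a 120 s maximum. Rats were tested every 30 min up to 420 min post-dose.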

Rattus norvegicus [4] = test: Decrease in sedation in Wistar rat at 5 to 20 mg/kg, po; assay type: functional, organism-based
Procedure, shortened: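 Male Wistar rats (150–230 g) were dosed by gavage. During catalepsy testing, sedation/alertness was recorded double-blind. The ip study used this scale: 0 active mobile; * calm and mobile; ** calm and immobile; *** ataxic and non-alert.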

Rattus norvegicus [5] = test: Increase in prolactin level in Wistar rat plasma at 5 mg/kg, ip after 1 hr relative to control; assay type: functional, organism-based; set-up: dose 5 mg/kg
Procedure, shortened: (§3)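 Male Wistar rats (150–230 g; four/group) received drug ip in 1% lactic acid, with a vehicle control group. Orbital-vein blood was taken under light ether anesthesia before dosing and at 1 and 2 h, collected into EDTA on ice. Plasma was spun at 1600g for 20 min and frozen at -78 °C. Prolactin was measured by double-antibody rat prolactin RIA. Comparison was by t test against control and time 0.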

Rattus norvegicus [6] = test: Increase in prolactin level in Wistar rat plasma at 5 mg/kg, ip after 2 hrs relative to control; assay type: functional, organism-based; set-up: dose 5 mg/kg; procedure, shortened: as §3
Rattus norvegicus [7] = test: Reduction of cataleptic behavior in Wistar rat at 5 to 20 mg/kg, po by bar test; assay type: functional, organism-based
Procedure, shortened: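 Rats were gavaged with 5, 10 or 20 mg/kg or equimolar doses, and catalepsy was scored 4 h post-dose; a time course was run at 5 and 10 mg/kg. Bar test: forelimbs rested on a 5.5 cm bar, and the time to descend to the surface was recorded. Rats were tested individually, hourly, with a 120 s cutoff.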

Rattus norvegicus [8] = test: Reduction of D-amphetamine-induced hyperactivity in Wistar rat assessed as reduction of wall-climbing at 2.5 mg/kg, po; assay type: functional, organism-based; set-up: dose 2.5 mg/kg
Procedure, shortened: (§4)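 Male Wistar rats (six/group) were dosed po with 1% lactic acid vehicle (two groups), 2.5 mg/kg or equimolar test agent, or GABA at 1 mg/kg. After 90 min, all groups except one vehicle group received D-amphetamine (2.0 mg/kg ip). Rats were placed singly in barrels, and after 30 min head movements and wall-climbing attempts over 120 s were counted double-blind.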

Rattus norvegicus [9] = test: Reduction of D-amphetamine-induced hyperactivity in Wistar rat assessed as reduction of head movements at 2.5 mg/kg, po; assay type: functional, organism-based; set-up: dose 2.5 mg/kg; procedure, shortened: as §4
Rattus norvegicus [10] = test: Increase in prolactin level in Wistar rat plasma at 5 to 20 mg/kg, po after 90 to 180 mins relative to control; assay type: functional, organism-based
Procedure, shortened: (§5)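 Five groups of male Wistar rats (4/group) were gavaged with 1% lactic acid vehicle, 5, 10 or 20 mg/kg, or equimolar 7, 14 or 28 mg/kg of the ester salt. Orbital-vein plasma was sampled under light ether at 0, 90 and 180 min and prolactin assayed by double-antibody RIA. Comparison was by t test against control and time 0.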

Rattus norvegicus [11] = test: Toxicity assessed as induction of cataleptic extrapyramidal symptoms in Wistar rat at 5 mg/kg, ip after 2 hrs by wall descending test; assay type: organism-based; set-up: dose 5 mg/kg, route intraperitoneal; conditions: in vivo; procedure, shortened: as §2
Rattus norvegicus [12] = test: Increase in prolactin level in Wistar rat plasma at 7 to 28 mg/kg, po after 90 to 180 mins relative to control; assay type: functional, organism-based; procedure, shortened: as §5
Rattus norvegicus [13] = test: Toxicity assessed as induction of cataleptic extrapyramidal symptoms in Wistar rat at 7.5 mg/kg, ip after 2 hrs by wall descending test; assay type: organism-based; set-up: dose 7.5 mg/kg, route intraperitoneal; conditions: in vivo
Procedure, shortened: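 Male Wistar rats (150–230 g), six per group, dosed ip in 1% lactic acid. Wall descending test: time for a rat hanging on the cage wall to move its hind legs and reach the floor, capped at 120 s. Rats were tested individually, every 30 min up to 420 min. Sedation was scored double-blind at the same time points.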

Rattus norvegicus [14] = test: Inhibition of D-amphetamine-induced hyperactivity in Wistar rat at 2.5 mg/kg, po; assay type: functional, organism-based; set-up: dose 2.5 mg/kg; procedure, shortened: as §4
Rattus norvegicus [15] = test: Toxicity assessed as induction of cataleptic extrapyramidal symptoms in orally dosed Wistar rat by bar test; conditions: in vivo, po

| Compound | Activity (Rattus norvegicus [1]) | Activity (Rattus norvegicus [2]) | Activity (Rattus norvegicus [5]) | Activity (Rattus norvegicus [6]) | Activity (Rattus norvegicus [11]) | further results |
| --- | --- | --- | --- | --- | --- | --- |
| Cl.NCCCC(=O)OCCN1CCN(CCCN2c3ccccc3Sc3ccc(C(F)(F)F)cc32)CC1 | Active | Active | – | – | – | Activity (Rattus norvegicus [3]): Non-toxic |
| Cl.NCCCC(=O)OCCN1CCN(CCCN2c3ccccc3Sc3ccc(Cl)cc32)CC1 [BL-1020] | – | – | Active | Active | Non-toxic | Activity (Rattus norvegicus [4]): Active; Activity (Rattus norvegicus [7]): Active; Activity (Rattus norvegicus [8]): Active; Activity (Rattus norvegicus [9]): Active; Activity (Rattus norvegicus [10]): Active; Activity (Rattus norvegicus [12]): Active |
| OCCN1CCN(CCCN2c3ccccc3Sc3ccc(C(F)(F)F)cc32)CC1 [FLUPHENAZINE] | Active | Active | – | – | – | Activity (Rattus norvegicus [13]): Toxic |
| OCCN1CCN(CCCN2c3ccccc3Sc3ccc(Cl)cc32)CC1 [PERPHENAZINE] | – | – | Active | Active | Toxic | Activity (Rattus norvegicus [14]): Active; Activity (Rattus norvegicus [15]): Dose-dependent effect |
